The nature of data set [1]: Cytotoxicity against human MT4 cells after 5 days by MTT assay. It counts as cell-based. In short, it runs like this:
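Mock-infected MT-4 cells (6×10^5 cells/mL) received serial fivefold compound dilutions in triplicate, run in parallel with the infected series. After 5 days, viability measured by MTT formazan absorbance at 540 and 690 nm, using the median OD of three wells.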
A general note: Formazan colour is commonly taken as a measure of viable cells.

A short description of data set [2]: Selectivity index, ratio of CC50 for human MT4 cells to EC50 for HIV1 3B. It counts as toxicity, cell-based. Particulars: read-out: Ratio CC50/EC50. The procedure, abridged:
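Ratio CC50/EC50, both taken from the same 5-day MTT run in MT-4 cells. CC50 is from mock-infected wells.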

For data set [3], the system named is Human immunodeficiency virus 1. Briefly: Antiviral activity against HIV1 expressing reverse transcriptase K103N/Y181C mutant infected in human MT4 cells assessed as protection against virus-induced cytotoxicity after 5 days by MTT assay. It is filed as functional, organism-based. Particulars: Human immunodeficiency virus 1, MT4, 120 h. The procedure, abridged: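 MT-4 cells, in exponential growth, pelleted and resuspended at 6×10^5 cells/mL, then infected or mock-infected. Compound added at start as serial fivefold dilutions in triplicate wells. Viability read by MTT reduction to formazan at 540 and 690 nm after 5 days.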

In data set [4] the test system is Human immunodeficiency virus 1. Briefly: Antiviral activity against HIV1 3B infected in human MT4 cells assessed as protection against virus-induced cytotoxicity after 5 days by MTT assay. It is filed as functional, organism-based. Particulars: Human immunodeficiency virus 1, 3B, MT4, 120 h. The procedure, abridged:
(§1)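 MT-4 cells (6×10^5 cells/mL) infected with HIV-1 IIIB or HIV-2 ROD at 100–300 CCID50. Compounds added at 10× stock as serial fivefold dilutions in triplicate, with untreated infected and mock-infected controls run alongside. Viability read by MTT reduction at 540 and 690 nm 5 days post-infection, using the median OD of three wells.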

Data set [5] relates to Human immunodeficiency virus 2. Briefly: Antiviral activity against HIV2 ROD infected in human MT4 cells assessed as inhibition of viral replication. It counts as functional, organism-based. Particulars: ISOLATE ROD. In short, it runs like this: as §1
Data set [6] concerns the target Human immunodeficiency virus type 1 reverse transcriptase (Human immunodeficiency virus 1, UniProt Q72547). Briefly: Inhibition of HIV1 reverse transcriptase assessed as incorporation of biotin-dUTP into poly(rA)-oligo(dT). The procedure, abridged:
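ELISA-format RT kit with a poly(rA)-oligo(dT) homopolymer template/primer bound to the plate. Wild-type HIV-1 RT activity measured as biotin-dUTP incorporation into the template.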

Broadly, the CC50 is the concentration at which the toxic effect on the cells reaches its halfway point. Higher therefore signals better tolerance by the cells. One may read the EC50 as the concentration giving half of the maximal effect. For orientation: IC50 means the concentration needed to halve the response being measured.

Counter-ions that a name gives are not always drawn. Calls of active or inactive are those of the source. The rule behind the calls is not given here.

Regarding `O=C1Nc2ccc(Cl)cc2[C@@](C#CC2CC2)(C(F)(F)F)O1` [EFAVIRENZ], the CC50 at 120 h in data set [1] is greater than 6.3 µM. In data set [2], the selectivity ratio is greater than 1190. Also, in data set [3], the EC50 was 0.57 µM.
For `Cc1cc(C#N)cc(C)c1Oc1nc(Nc2ccc(C#N)cc2)nc(N)c1Br` [ETRAVIRINE], in data set [1], the CC50 at 120 h is greater than 4.6 µM. The EC50 in data set [3] was determined as 0.026 µM.
As to `CNc1nc(Nc2c(C)cc(C)cc2C)nc(NC2CCN(C(=O)c3ccccc3)CC2)n1`, the EC50 was 224 nM in data set [4] and greater than 30.9 µM in data set [3]. This molecule also had a CC50 at 120 h in data set [1] of 30.9 µM. Also, in data set [2], the selectivity ratio was found to be 132. In addition, in data set [5], the result was inactive.
In the case of `COc1nc(Nc2c(C)cc(C)cc2C)nc(NC2CCN(Cc3ccc(F)cc3)CC2)n1`, the EC50 in data set [4] was determined as 11.5 nM; in data set [3], 6.5 µM. The same molecule gave a CC50 at 120 h in data set [1] of 24.7 µM. Also, the selectivity ratio in data set [2] turned out to be 2140. In data set [5], the result was inactive.
With `COc1nc(Nc2c(C)cc(C)cc2C)nc(NC2CCN(Cc3cccc(C#N)c3)CC2)n1`, the EC50 in data set [4] came to 9.8 nM; in data set [3], 4.6 µM. Moreover, in data set [1], the CC50 at 120 h was determined as 23.5 µM. Besides, the selectivity ratio in data set [2] came out at 2380. The outcome in data set [5] was inactive.
In the case of `CC(C)Nc1cccnc1N1CCN(C(=O)c2cc3cc(NS(C)(=O)=O)ccc3[nH]2)CC1` [DELAVIRDINE MESYLATE], the EC50 is 32.6 nM in data set [4] and greater than 36.2 µM in data set [3]. The molecule further yielded a CC50 at 120 h in data set [1] greater than 36.2 µM. For the same molecule, the selectivity ratio in data set [2] was greater than 1100.
For `CNc1nc(Nc2c(C)cc(C)cc2C)nc(NC2CCN(C(=O)c3ccc(O)cc3)CC2)n1`, the values for the EC50 in data set [4] and in data set [3] were 932 nM and greater than 55.4 µM, respectively. Also, the midpoint of cytotoxicity in data set [1], the CC50 at 120 h, lay at 55.4 µM. For the same molecule, in data set [2], the selectivity ratio came to 60. In addition, the outcome in data set [5] was inactive.
Consider `CNc1nc(Nc2c(C)cc(C)cc2C)nc(NC2CCN(Cc3ccccc3C#N)CC2)n1`, for which the EC50 in data set [4] is 9.9 nM; in data set [3], 4.6 µM. The CC50 at 120 h in data set [1] was 24.7 µM. In addition, the selectivity ratio in data set [2] came out at 2500. Moreover, the outcome in data set [5] was inactive.
The like results for `CNc1nc(Nc2c(C)cc(C)cc2C)nc(NC2CCN(Cc3ccc(OC)cc3)CC2)n1` were, in that order, 9.5 nM, 5.8 µM, 22.1 µM, 2310 and “inactive”.
For the molecule `CNc1nc(Nc2c(C)cc(C)cc2C)nc(NC2CCN(C(=O)c3ccc(C(=O)O)cc3)CC2)n1`, the EC50 is no less than 127000 nM in data set [4] and greater than 255 µM in data set [3]. Besides, the CC50 at 120 h in data set [1] is no less than 255 µM. In addition, the selectivity ratio in data set [2] was no less than 2. Also, the result in data set [5] was inactive.
Turning to `Cc1cn([C@H]2C[C@H](N=[N+]=[N-])[C@@H](CO)O2)c(=O)[nH]c1=O` [ZIDOVUDINE], the EC50 was 20.6 nM in data set [4] and 0.0086 µM in data set [3]. For the same molecule, the CC50 at 120 h in data set [1] is 250 µM. The selectivity ratio in data set [2] was found to be 12200.
Consider `COc1ccc(CN2CCC(Nc3nc(Nc4c(C)cc(C)cc4C)nc(OC)n3)CC2)cc1`, for which the figures for the EC50 in data set [4] and in data set [3] were 9.7 nM and 7.4 µM, respectively. Besides, the CC50 at 120 h in data set [1] came to 19.8 µM. For the same molecule, the selectivity ratio in data set [2] is 2040. The outcome in data set [5] was inactive.
Take `COc1nc(Nc2c(C)cc(C)cc2C)nc(NC2CCN(Cc3ccccc3)CC2)n1`: the results for the EC50 in data set [4] and in data set [3] were 11.3 nM and 4.8 µM, respectively. In data set [1], this molecule came in with a 50% cytotoxic concentration (CC50) at 120 h of 28.6 µM. Further, the selectivity ratio in data set [2] worked out at 2510. Further, the result in data set [5] was inactive.
`CNc1nc(Nc2c(C)cc(C)cc2C)nc(NC2CCN(Cc3ccc(F)cc3)CC2)n1`: the EC50 in data set [4] was determined as 10.2 nM; in data set [3], 4.9 µM. In data set [1], this molecule had a cytotoxic concentration (CC50) at 120 h of 25.6 µM. In addition, the selectivity ratio in data set [2] worked out at 2880. In data set [5], the result was inactive.
Consider `COc1nc(Nc2c(C)cc(C)cc2C)nc(NC2CCN(Cc3ccc([N+](=O)[O-])cc3)CC2)n1`, for which the half-maximal effective concentration (EC50) in data set [4] was 9.4 nM; in data set [3] it was no less than 6.1 µM. Further, the CC50 at 120 h in data set [1] is 15.4 µM. In addition, the selectivity ratio in data set [2] was 1640. In addition, in data set [5], the outcome was inactive.
For `COc1nc(Nc2c(C)cc(C)cc2C)nc(NC2CCN(C(=O)c3ccccc3)CC2)n1` the same measures were 1790 nM, greater than 28.8 µM, 28.8 µM, 16 and “inactive”.
On to `CNc1nc(Nc2c(C)cc(C)cc2C)nc(NC2CCN(Cc3ccc(C#N)cc3)CC2)n1`, for which the results for the EC50 in data set [4] and in data set [3] were 8.5 nM and 1.3 µM, respectively. This molecule also yielded a CC50 at 120 h in data set [1] of 10 µM. Moreover, the selectivity ratio in data set [2] is 1190. Also, the result in data set [5] was inactive.
In the case of `CNc1nc(Nc2c(C)cc(C)cc2C)nc(NC2CCN(Cc3ccc([N+](=O)[O-])cc3)CC2)n1`, the EC50 in data set [4] is 8.2 nM; in data set [3] it was no less than 2.6 µM. This molecule had a CC50 at 120 h in data set [1] of 10.2 µM. The selectivity ratio in data set [2] was 1230. In data set [5], the outcome was inactive.
In the case of `COc1nc(Nc2c(C)cc(C)cc2C)nc(NC2CCN(C(=O)c3ccc(O)cc3)CC2)n1`, the EC50 is 1660 nM in data set [4] and greater than 121 µM in data set [3]. Besides, the CC50 at 120 h in data set [1] worked out at 121 µM. Also, the selectivity ratio in data set [2] was determined as 73. The result in data set [5] was inactive.
As to `COc1nc(Nc2c(C)cc(C)cc2C)nc(NC2CCN(Cc3ccc(C#N)cc3)CC2)n1`, the EC50 in data set [4] was determined as 9.2 nM; in data set [3], 1.6 µM. The molecule also had a CC50 at 120 h in data set [1] of 14.6 µM. Also, in data set [2], the selectivity ratio was 1600. For the same molecule, in data set [5], the result was inactive. In addition, the IC50 in data set [6] was determined as 1770 nM.
In the case of `Cc1ccnc2c1NC(=O)c1cccnc1N2C1CC1` [NEVIRAPINE], the EC50 came out at 90.1 nM in data set [4] and 11.2 µM in data set [3]. Moreover, the 50% cytotoxic concentration (CC50) at 120 h in data set [1] was greater than 15 µM.
On to `Nc1ccn([C@H]2CC[C@@H](CO)O2)c(=O)n1` [ZALCITABINE], for which, in data set [4], the EC50 came to 1040 nM. For the same molecule, in data set [1], the CC50 at 120 h was greater than 94.7 µM. For the same molecule, in data set [2], the selectivity ratio was greater than 93.
Consider `CNc1nc(Nc2c(C)cc(C)cc2C)nc(NC2CCN(C(=O)c3ccc([N+](=O)[O-])cc3)CC2)n1`, for which the EC50 in data set [4] was 1790 nM; in data set [3], greater than 33.2 µM. In addition, the CC50 at 120 h in data set [1] came out at 33.2 µM. The selectivity ratio in data set [2] is 18. In addition, the outcome in data set [5] was inactive.
`CNc1nc(Nc2c(C)cc(C)cc2C)nc(NC2CCN(Cc3cccc(C#N)c3)CC2)n1`: the EC50 in data set [4] is 7 nM; in data set [3], 4.6 µM. For the same molecule, the CC50 at 120 h in data set [1] worked out at 23 µM. For the same molecule, the selectivity ratio in data set [2] is 3240. In addition, the outcome in data set [5] was inactive. Moreover, in data set [6], the IC50 turned out to be 1970 nM.
Regarding `COc1nc(Nc2c(C)cc(C)cc2C)nc(NC2CCN(Cc3ccccc3C#N)CC2)n1`, the EC50 in data set [4] is 19.2 nM; in data set [3], 6.7 µM. This molecule also showed a CC50 at 120 h in data set [1] of 28 µM. In data set [2], the selectivity ratio is 1460. The result in data set [5] was inactive.
On to `CNc1nc(Nc2c(C)cc(C)cc2C)nc(NC2CCN(Cc3ccccc3)CC2)n1`, for which the EC50 in data set [4] is 8.8 nM; in data set [3], 5 µM. Moreover, the CC50 at 120 h in data set [1] came out at 28.4 µM. Besides, the selectivity ratio in data set [2] worked out at 3190. Also, the result in data set [5] was inactive. Also, the IC50 in data set [6] came to 2460 nM.
As to `COc1nc(Nc2c(C)cc(C)cc2C)nc(NC2CCN(C(=O)c3ccc(C(=O)O)cc3)CC2)n1`, the EC50 in data set [4] is 36200 nM; in data set [3], greater than 149 µM. The CC50 at 120 h in data set [1] is no less than 149 µM. Also, the selectivity ratio in data set [2] was no less than 4. The outcome in data set [5] was inactive.
As to `COc1nc(Nc2c(C)cc(C)cc2C)nc(NC2CCN(C(=O)c3ccc([N+](=O)[O-])cc3)CC2)n1`, the EC50 in data set [4] is 4370 nM; in data set [3] it was greater than 25.2 µM. Further, the CC50 at 120 h in data set [1] was no less than 25.2 µM. For the same molecule, the selectivity ratio in data set [2] was no less than 6. The result in data set [5] was inactive.

The values are drawn from ChEMBL document CHEMBL1955767, “Synthesis and biological evaluation of piperidine-substituted triazine derivatives as HIV-1 non-nucleoside reverse transcriptase inhibitors” (Eur J Med Chem, 2012).
